For test [1], the system named is NCI-H1299. As to the kind of experiment: Antiproliferative activity against human H1299 cells after 48 hrs by resazurin dye-based fluorescence assay. The format is functional, cell-based. The note with it: NCI-H1299, 48 h. The method in brief:
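H1299 non-small-cell lung cells, kept subconfluent, passages 3–30, seeded 2000 cells/well; after 24 h exposed to serial concentrations in serum complete medium, 0.1% DMSO final, for 48 h. Resazurin then added, 16 h at 37 °C; fluorescence read at 544 nm excitation/595 nm emission, proportional to viable cells. IC50 from three repeats.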
A general note: Resazurin is reduced to fluorescent resorufin, in cell work by metabolically active cells.

In test [2] the target is T1, Heat shock protein HSP 90-alpha (Homo sapiens, UniProt P07900). Nature of the test: Inhibition of HSP90alpha in human H1299 cells assessed as decrease in EGFR levels after 72 hrs by Western blot analysis. The format is cell-based. The method in brief: (§1)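 H1299 cells seeded in 15 cm dishes at 8 × 10⁴ cells/mL, 24 h, then treated at 7.5 and 15 µM for 72 h at 37 °C; DMSO-only controls. Lysed on ice 30 min, cleared at 10000 × g, protein by BCA. 25–100 µg run on 10% or 12% SDS-PAGE, blotted to nitrocellulose. Probed with antibodies to CDK2, EGFR, p-EGFR (Tyr1068), AKT, p-AKT, cleaved PARP; β-actin loading control; chemiluminescence; three repeats.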
A general note: Immunoblotting shows a protein as a band on a membrane.

Test [3] deals with T1, Heat shock protein HSP 90-alpha. As to the kind of experiment: Inhibition of HSP90alpha in human H1299 cells assessed as decrease in phosphorylation of EGFR after 72 hrs by Western blot analysis. It is filed as cell-based. The method in brief:
as §1

Test [4] relates to NCI-H1299. Nature of the test: Antiproliferative activity against human H1299 cells assessed as inhibition of cell viability after […] by resazurin dye-based fluorescence assay. The format is functional. The method in brief: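 H1299 cells, 2000/well, seeded 24 h, then exposed to serial compound concentrations in serum-containing complete medium for 48 h (DMSO vehicle, 0.1% final). Resazurin (2 mg/mL stock) added, 16 h at 37 °C. Fluorescence read at 544 nm ex / 595 nm em; RFU taken as proportional to living cells.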

The target in test [5] is T1, Heat shock protein HSP 90-alpha. As to the kind of experiment: Inhibition of HSP90alpha in human H1299 cells assessed as decrease in phosphorylation of AKT after 72 hrs by Western blot analysis. It is filed as cell-based. Summed up:
as §1

The target is the same in test [6]. As to the kind of experiment: Inhibition of FITC-GA binding to N-terminal domain of HSP90alpha (unknown origin) after 5 hrs by fluorescence polarization assay. For orientation: Fluorescence polarisation rises when a labelled molecule tumbles more slowly, as on binding a larger partner.
The subject of test [7] is NCI-H1299. Nature of the test: Induction of apoptosis in human H1299 cells assessed as increase in cleaved PARP levels after 72 hrs by Western blot analysis. The format is functional, cell-based. Summed up: as §1
For test [8], the target named is T1, Heat shock protein HSP 90-alpha. Nature of the test: Inhibition of HSP90alpha in human H1299 cells assessed as decrease in AKT levels after 72 hrs by Western blot analysis. It is filed as cell-based. Summed up:
as §1

For test [9], the system named is NCI-H1299. As to the kind of experiment: Induction of apoptosis in human H1299 cells assessed as inhibition of expression of CDK2 after 72 hrs by Western blot analysis. It is filed as functional, cell-based. The method in brief:
as §1

Usually IC50 stands for the concentration that gives 50% inhibition. Read a high IC50 as weaker potency in that assay.

`COc1ccccc1Cn1cc(-c2ccc(O)cc2)c(-c2ccc(O)cc2)c1`: the midpoint of inhibition in test [1], the IC50, lay at 23.1 µM.

The compound `COc1ccc(-c2cn(Cc3ccc(O)cc3)cc2-c2ccc(OC)c(OC)c2)cc1OC` yielded an IC50 in test [1] of 30.6 µM.

For `COc1ccc(-c2cn(Cc3ccccc3O)cc2-c2ccc(OC)cc2)cc1`, the IC50 in test [1] is 20.8 µM.

With `Oc1ccc(-c2cn(Cc3ccccc3)cc2-c2ccc(O)cc2)cc1`, in test [1], half-maximal inhibition (IC50) required 26.9 µM.

With `COc1cc(Cn2cc(-c3ccc(O)c(O)c3)c(-c3ccc(O)c(O)c3)c2)cc(OC)c1OC`, the inhibition entry in test [2], in [3], in test [4], in [5], in [8] and in test [9] was “Dose-dependent effect” throughout. Further, the IC50 worked out at 13.2 µM in test [1] and 852 nM in test [6]. Moreover, in test [7], the Activity result is “Dose-dependent effect”.

For `C=CCNC1=C2C[C@@H](C)C[C@H](OC)[C@H](O)[C@@H](C)/C=C(\C)[C@H](OC(N)=O)[C@@H](OC)/C=C\C=C(/C)C(=O)NC(=CC1=O)C2=O` [TANESPIMYCIN], in test [1], the IC50 is 0.2 µM.

For the compound `COc1ccc(Cn2cc(-c3ccc(O)cc3)c(-c3ccc(O)cc3)c2)cc1OC`, the inhibition entry in test [4] is “Dose-dependent effect”. For the same compound, the IC50 in [1] was determined as 29.2 µM.

In the case of `COc1cccc(Cn2cc(-c3ccc(O)cc3)c(-c3ccc(O)cc3)c2)c1`, 25.3 µM corresponded to half-maximal inhibition in test [1] (IC50).

In the case of `COc1ccc(Cn2cc(-c3ccc(O)cc3)c(-c3ccc(O)cc3)c2)c(OC)c1`, it took 31.6 µM to reach half-maximal inhibition in test [1] (IC50).

Regarding `COc1ccc(-c2cn(Cc3ccc(O)c(O)c3)cc2-c2ccc(OC)cc2)cc1`, the inhibition result in [4] is “Dose-dependent effect”. Also, the IC50 in test [1] stood at 19.1 µM.

For the compound `COc1ccc(Cn2cc(-c3ccc(O)c(O)c3)c(-c3ccc(O)c(O)c3)c2)cc1OC`, the inhibition entry in test [2], in [3], in [4], in test [5], in test [8] and in [9] was “Dose-dependent effect” each time. The IC50 in test [1] came to 10.5 µM; in test [6] it was 374 nM. In test [7], the Activity result was “Dose-dependent effect”.

For `COc1ccc(Cn2cc(-c3ccc(O)c(O)c3)c(-c3ccc(O)c(O)c3)c2)cc1`, the inhibition entry in test [2], in test [3], in test [4], in [5], in test [8] and in test [9] was “Dose-dependent effect” each time. Besides, the IC50 in [1] came out at 8.3 µM; in test [6] it was 752 nM. In addition, in test [7], the Activity entry was “Dose-dependent effect”.

The compound `COc1ccc(-c2cn(Cc3ccc(O)c(O)c3)cc2-c2ccc(OC)c(OC)c2)cc1OC` gave an IC50 in test [1] of 23.4 µM.

In the case of `COc1cc(-c2cn(Cc3ccc(O)cc3)cc2-c2cc(OC)c(OC)c(OC)c2)cc(OC)c1OC`, the IC50 in [1] was > 100 µM.

Compound `COc1ccc(-c2cn(Cc3ccc(O)cc3)cc2-c2ccc(OC)cc2)cc1` came in with an IC50 in test [1] of 20.5 µM.

As to `COc1ccccc1Cn1cc(-c2ccc(O)c(O)c2)c(-c2ccc(O)c(O)c2)c1`, inhibition in test [1] was half-maximal at 8.6 µM (IC50).

Compound `COc1cc(-c2cn(Cc3ccc(O)c(O)c3)cc2-c2cc(OC)c(OC)c(OC)c2)cc(OC)c1OC` displayed an IC50 in test [1] of 29.2 µM.

As to `COc1ccc(Cn2cc(-c3ccc(O)cc3)c(-c3ccc(O)cc3)c2)cc1`, in [1], the IC50 was 37.3 µM.

`COc1ccc(Cn2cc(-c3ccc(O)cc3)c(-c3ccc(O)cc3)c2)c(OC)c1OC`: the midpoint of inhibition in test [1], the IC50, lay at 25.1 µM.

The values above are taken from ChEMBL document CHEMBL4033642, “Design and synthesis of neolamellarin a derivatives targeting heat shock protein 90” (Eur J Med Chem, 2017).
